Screens: PubChem, The Scripps Research Institute Molecular Screening Center
Sampled rows, rich in hits. Any-hit rate of the full collection: about 1.5%.
TCR CD3 inh = blocks the human TCR-CD3 interaction; TAMRA-labeled TCR probe fluorescence, biochemical; inhibition, % at 9.4 µM; 0.37% of 360,000 active; AID 651800; in the data active = inhibition above about 19%;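 note: recombinant mutant TCR 2C K166C tagged with TAMRA read by polarization; 0% = receptor in buffer alone and 100% = receptor with positive control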
DAGLB inh = blocks human DAGLB lipase activity | HEK293T DAGLB membrane lysate, EnzChek fluorogenic substrate | inhibition, % at 5.17 µM | 0.059% of 340,000 active | AID 504411; in the data active = inhibition above about 34%;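 note: 0% = enzyme with vehicle and 100% = wells lacking enzyme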
SIAE inh = human SIAE inhibition, primary screen | Q9HAT2 | inhibition, % at 9.66 µM | AID 1053197 | SIAE FP-Rh probe binding, fluorescence polarization | 0.69% of 370,000 active;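 active = inhibition above a cutoff: mean of compounds within the control limits plus 3 SD of those, cut at about 17% in these data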;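 note: 0% = plate median of compound wells and 100% = probe without SIAE protein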
HTRA1 inhibitor = blocks human HTRA1 serine peptidase; recombinant HTRA1, FP-rhodamine activity-based probe, fluorescence polarization; Q92743; inhibition, % at 5.96 µM; 0.5% of 340,000 active; in the data active = inhibition above about 36%;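 note: 0% = enzyme with DMSO and 100% = wells lacking enzyme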
Target sequence (Q92743 whole entry, looked up): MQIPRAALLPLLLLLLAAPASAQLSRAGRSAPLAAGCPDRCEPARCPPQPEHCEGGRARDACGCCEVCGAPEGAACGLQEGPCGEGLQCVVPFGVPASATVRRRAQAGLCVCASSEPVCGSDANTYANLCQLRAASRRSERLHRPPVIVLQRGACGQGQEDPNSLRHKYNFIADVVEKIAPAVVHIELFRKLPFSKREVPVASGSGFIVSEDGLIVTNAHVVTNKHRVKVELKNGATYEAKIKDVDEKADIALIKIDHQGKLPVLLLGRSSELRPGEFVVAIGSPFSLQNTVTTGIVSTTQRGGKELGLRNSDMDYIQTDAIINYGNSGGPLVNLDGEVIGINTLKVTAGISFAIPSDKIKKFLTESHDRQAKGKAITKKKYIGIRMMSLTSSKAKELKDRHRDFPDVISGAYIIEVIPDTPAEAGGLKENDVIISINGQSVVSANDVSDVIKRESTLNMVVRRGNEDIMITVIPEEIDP
mABHD4 FP = inhibitors of mouse ABHD4 | inhibition, % at 8.92 µM | purified mABHD4, FP-Rh probe fluorescence polarization | 0.54% of 370,000 active | AID 720543 | Q8VD66;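 active = inhibition exceeding the mean over every tested compound plus 3 SD, cut at about 30% in these data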;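 note: 0% = plate median of compound wells and 100% = S159A mutant with DMSO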
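Assay system: wild-type mouse ABHD4 protein; compound: single nominal dose of 8.92 µM, 0.89% DMSO final; schedule: 45 min + 60 min at 25 °C; measured by: FP readout, ex 525 nm / em 598 nm; evaluation: % inhibition of FP-Rh probe binding versus controls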
SIAE inh conf = confirmation of human SIAE inhibitors. shares compounds with SIAE inh. SIAE FP-Rh activity-based probe, fluorescence polarization. inhibition, % at 9.66 µM. 13% of 2,300 active;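 active = mean inhibition of the replicates above the hit cutoff set in the primary screen, cut at about 17% in these data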;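 note: 0% = SIAE with DMSO and probe and 100% = probe without SIAE; inhibitors lower polarization as more probe stays unbound to SIAE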
* hit, by the source's call; · = no result shown.

SMILES | TCR CD3 inh | DAGLB inh | SIAE inh | HTRA1 inhibitor | mABHD4 FP | SIAE inh conf
O=C(C(=O)N1CCC(CNS(=O)(=O)c2ccc(F)cc2)CC1)c1cccs1 | -9 | · | -3 | · | -1 | ·
CCOc1ccc(NC(=O)NCc2ccccn2)cc1 | 5 | 1 | 20* | 7 | -2 | -5
CC(=O)N1C[C@@H](CO)[C@@H]2C[C@H]1c1ccccc1N2C | -2 | · | -2 | · | 2 | ·
CCN(C(=O)C1CCCN(c2nnc(-n3cccc3)s2)C1)c1ccccc1C (configuration not stated) | · | · | 4 | · | -5 | ·
COc1cc(NC2=Nc3cccc4cccc2c34)cc(OC)c1OC | 2 | 8 | 24* | 0 | 0 | 9
CCCCCCCCN1C(=O)[C@@H](CC(=O)NCCCCc2ccccc2)C[C@@]2(C(=O)OC)C1=C[C@H](C1CCCC1)O[C@@H]2C | 0 | · | -5 | · | -7 | ·
CC(C)(C)C(=O)CSc1nnc(SCc2cccc3ccccc23)s1 | · | · | -3 | · | -2 | ·
N#CCC[C@@H]1CC[C@]2(CCCN(C(=O)C3CCCC3)C2)O1 | · | · | -5 | · | -3 | ·
CCCN(CCC)Cc1c(C(=O)N/N=C/c2ccco2)nnn1-c1nonc1N | -3 | 0 | 17* | -19 | 2 | 5
CC(C)CC1NC(=O)c2ccc(Cl)cc2-n2c1nc1ccc(F)cc1c2=O (configuration not stated) | 11 | · | -4 | · | -7 | ·
COC(=O)[C@]12C[C@H](CC(=O)NCCCN3CCCC3=O)C(=O)N(Cc3cccc4ccccc34)C1=C[C@H](C(C)C)O[C@@H]2C1CC1 | · | · | -1 | · | 0 | ·
COc1ccccc1NC(=O)C1=C(C)Nc2nc(-c3cccs3)nn2C1c1cccnc1 (configuration not stated) | -4 | -4 | 18* | -9 | -1 | 0
CC(C)CCCC(C)CCOC(=O)CN1CCCC1 (configuration not stated) | 5 | -1 | 18* | 3 | 1 | -1
CC1=C(C(=O)NCc2ccc3c(c2)OCO3)C2(CCC(C)CC2)OC1=O (configuration not stated) | -4 | -3 | 2 | -3 | 4 | ·
CCN(CC)C(=O)N1c2ccccc2Sc2ccccc21 | 2 | -3 | 18* | -2 | 7 | 11
COc1ccc(N2C(=O)C(=O)/C(=C(/O)c3ccc(C)cc3)C2c2cccnc2)cc1 (configuration not stated) | 1 | 1 | 21* | 2 | 7 | 3
O=C(COC(=O)Cc1ccc(F)cc1)Nc1ccc2[nH]c(=O)[nH]c2c1 | 8 | 1 | 18* | 1 | 1 | 2
O=C(Cc1cccs1)NCCN1CCOCC1 | 2 | 0 | 22* | 4 | -3 | 1
O=C1CCN(Cc2ccc(O)cc2)CCN1[C@H](CO)Cc1ccccc1 | 3 | -3 | 18* | 1 | 5 | 1
O=C(Nc1nnc(C(F)(F)F)s1)c1cccnc1 | 6 | 2 | -2 | -2 | 1 | ·
O=C(CC1SC(=O)N(c2ccccc2)C1=O)Nc1ccccc1 (configuration not stated) | -7 | 12 | 26* | 0 | 2 | 1
COc1ccc(C2CC(c3ccccc3)=NN2c2ccc(/C=N/NC(=O)c3ccncc3)cc2)cc1 (configuration not stated) | 1 | -2 | 17* | 4 | 11 | 7
NC(=O)c1ccc(NCCc2ccccc2)c([N+](=O)[O-])c1 | 8 | 4 | -5 | -8 | 3 | ·
O=[N+]([O-])c1ccc2c(c1)C=C1CCCCC1(N1CCCC1)O2 (configuration not stated) | -3 | -11 | 21* | 0 | -3 | -3
Cc1ccc2c(c1)-c1ccccc1S(=O)(=O)N2 | 2 | 1 | -1 | -3 | 6 | ·
CCOc1ccc(CCNC(=O)CCCn2c(=O)c3cccn3c3cccnc32)cc1OCC | -3 | 1 | 22* | 4 | -15 | -3
C/C(=N\Nc1cc(-c2ccccc2)nc(-c2ccccc2)n1)c1ccc(O)c(C)c1 | -5 | -4 | 19* | -3 | -39 | -12
COc1ccc(OCC(=O)Nc2ccc(S(=O)(=O)N3CCN(C)CC3)cc2)cc1 | 11 | · | 0 | · | 3 | ·
